Columns and labels:
[1] = system: PELP1-shRNA expressing ZR75 cells; assay: MTT cell viability assay, PELP1 knockdown cells; format: cell-based, human; conditions: PELP1 knockdown vs control
PELP1 [2] = molecular target: T1, PELP1 (Homo sapiens, UniProt Q8IZL8); assay: Biotin-Avidin pull-down assays; format: binding; conditions: Biotin-tagged peptides, ZR75 nuclear lysate
Target sequence in this assay (Q8IZL8 2-1130): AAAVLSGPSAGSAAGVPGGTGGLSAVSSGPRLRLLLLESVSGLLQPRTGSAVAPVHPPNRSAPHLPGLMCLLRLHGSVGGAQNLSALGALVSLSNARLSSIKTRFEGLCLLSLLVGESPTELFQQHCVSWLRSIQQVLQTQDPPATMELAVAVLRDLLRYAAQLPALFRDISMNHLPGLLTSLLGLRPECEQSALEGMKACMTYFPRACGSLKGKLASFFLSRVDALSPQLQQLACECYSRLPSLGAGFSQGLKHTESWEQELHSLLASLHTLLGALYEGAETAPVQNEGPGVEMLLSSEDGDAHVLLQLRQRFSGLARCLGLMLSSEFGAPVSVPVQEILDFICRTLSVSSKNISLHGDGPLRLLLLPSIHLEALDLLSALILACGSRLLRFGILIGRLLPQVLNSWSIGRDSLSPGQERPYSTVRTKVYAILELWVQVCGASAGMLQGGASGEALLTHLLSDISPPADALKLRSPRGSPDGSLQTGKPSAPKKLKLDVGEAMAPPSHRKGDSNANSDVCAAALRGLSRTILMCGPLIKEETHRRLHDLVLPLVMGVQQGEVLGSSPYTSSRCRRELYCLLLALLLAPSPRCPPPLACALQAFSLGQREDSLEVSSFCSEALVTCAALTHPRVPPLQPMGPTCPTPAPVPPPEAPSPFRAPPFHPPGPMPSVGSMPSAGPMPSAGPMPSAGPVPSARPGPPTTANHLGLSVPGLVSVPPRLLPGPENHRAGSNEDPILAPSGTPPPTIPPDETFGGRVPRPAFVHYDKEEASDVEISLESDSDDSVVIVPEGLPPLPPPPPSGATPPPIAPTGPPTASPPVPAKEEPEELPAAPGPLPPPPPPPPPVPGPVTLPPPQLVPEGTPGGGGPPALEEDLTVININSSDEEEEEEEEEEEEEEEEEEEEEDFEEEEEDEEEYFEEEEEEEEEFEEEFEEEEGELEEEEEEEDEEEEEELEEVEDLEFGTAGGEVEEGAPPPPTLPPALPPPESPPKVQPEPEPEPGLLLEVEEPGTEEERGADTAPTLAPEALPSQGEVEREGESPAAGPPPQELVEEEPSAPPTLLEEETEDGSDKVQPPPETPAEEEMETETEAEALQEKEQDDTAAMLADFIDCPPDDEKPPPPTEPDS

PELP1 [3] = molecular target: T1, PELP1; assay: PELP1 degradation by Western blotting; format: cell-based; conditions: MCF7 cells, MG132 5 μM
In short: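 ZR75 and MCF7 cells were exposed to graded test-compound concentrations for 24 h. For the proteasome arm, MCF7 cells received small molecule (10 μM, 4 and 6 h) or peptide (10 μM, 7 h), each ± MG132 (5 μM). Lysis used NP-40/Triton X-100 buffer with protease/phosphatase inhibitors and NEM. PELP1 was normalized to loading control, relative to untreated.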
Target sequence in this assay (Q8IZL8 whole entry): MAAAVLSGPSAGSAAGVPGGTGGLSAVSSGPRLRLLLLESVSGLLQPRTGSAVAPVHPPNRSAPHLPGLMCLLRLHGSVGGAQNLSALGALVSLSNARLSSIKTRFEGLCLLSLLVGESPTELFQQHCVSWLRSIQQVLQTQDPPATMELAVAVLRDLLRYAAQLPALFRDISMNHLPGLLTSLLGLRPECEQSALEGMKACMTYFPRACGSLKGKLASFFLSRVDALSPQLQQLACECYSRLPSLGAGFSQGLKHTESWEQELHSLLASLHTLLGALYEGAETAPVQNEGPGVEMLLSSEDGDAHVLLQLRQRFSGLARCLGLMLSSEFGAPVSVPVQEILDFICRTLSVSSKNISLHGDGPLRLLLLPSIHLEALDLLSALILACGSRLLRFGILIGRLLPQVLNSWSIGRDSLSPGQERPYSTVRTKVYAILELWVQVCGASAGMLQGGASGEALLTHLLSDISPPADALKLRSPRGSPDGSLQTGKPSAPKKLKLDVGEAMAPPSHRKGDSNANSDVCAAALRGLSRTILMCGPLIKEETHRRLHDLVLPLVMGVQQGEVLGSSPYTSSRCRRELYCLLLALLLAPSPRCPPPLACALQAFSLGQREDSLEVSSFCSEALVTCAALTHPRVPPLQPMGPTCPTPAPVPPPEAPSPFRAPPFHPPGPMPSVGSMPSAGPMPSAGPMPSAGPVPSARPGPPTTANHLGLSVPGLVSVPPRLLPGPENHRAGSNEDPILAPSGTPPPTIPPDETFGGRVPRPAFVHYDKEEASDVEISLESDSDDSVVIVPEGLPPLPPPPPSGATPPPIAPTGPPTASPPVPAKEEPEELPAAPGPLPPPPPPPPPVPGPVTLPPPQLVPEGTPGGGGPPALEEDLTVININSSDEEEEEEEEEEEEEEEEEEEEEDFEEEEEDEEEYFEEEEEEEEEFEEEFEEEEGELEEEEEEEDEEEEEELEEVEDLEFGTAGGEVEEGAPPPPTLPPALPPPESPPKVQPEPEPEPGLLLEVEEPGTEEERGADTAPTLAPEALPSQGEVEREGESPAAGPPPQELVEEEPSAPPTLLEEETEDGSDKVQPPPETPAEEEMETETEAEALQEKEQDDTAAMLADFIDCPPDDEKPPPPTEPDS

[4] = system: MCF7-TamR and MCF7-LTLT BC model cells; assay: Cell viability of therapy-resistant cells treated with PIP1; format: cell-based, human; conditions: 7 days
ZR75-PELP1 cells = assay: MTT cell viability assay, ZR75-PELP1 cells; format: cell-based, human
In short: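 ZR75-PELP1 cells were treated with peptide every 3 days, and MTT absorbance was read at day 7 (n=3). A screen compared ZR75 with ZR75-PELP1 cells.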

[5] = system: E2 mediated ERE reporter activation; assay: ERE-luciferase reporter assay; format: cell-based, human; conditions: ZR75-PELP1 (PIP1) or ZR75 (SMIP34) cells
[6] = system: ZR75-PELP1 and MCF7-PELP1 cells; assay: QCM chemotaxis cell migration assay; format: cell-based, human; conditions: 10 μM, 12 hours

Q: Which results are given for “PIP1: PELP1 inhibiting peptide with TAT signal; TAT-PIP1: GRKKRRQRRRGGMVEFRWSCPGRRKAKA (not fully specified; left off: Gal4 activation domain, end not stated, kept)”?
A: activity when PELP1 is knocked down [1]: substantially reduced the activity of PIP1; relative affinity to bind PELP1 (peptide pull-down) (PELP1 [2]): higher affinity to bind to PELP1 than PIP2; PELP1 degradation in presence of proteasome inhibitor MG132 (PELP1 [3]): attenuated PIP1 mediated degradation of PELP1; effect on cell viability of therapy-resistant cells [4]: significantly reduced the cell viability; comparison of activity between hits in MTT assays (ZR75-PELP1 cells): more efficient anti-proliferative activity than PIP2; effect on PELP1-mediated proliferation (ZR75-PELP1 cells; TAT-tagged peptides every 3 days, read at 7 days): significantly inhibited PELP1-mediated proliferation; E2 induced ERE reporter activity [5]: significantly decreased E2 mediated ERE reporter activation; cell migration [6]: significant decrease in the cell migration
